Measured values of several laboratories.
Each line is one published result; the experiments were not run side by side. Values after ≈ are worked out from the molar mass of the structure shown.

| SMILES | organism | test | test system | setting | measurement | value |
| --- | --- | --- | --- | --- | --- | --- |
| C=C[C@]1(C)C[C@@H](OC(=O)CS[C@@H]2C[C@H]3CC[C@@H](C2)N3C)[C@]2(C)[C@H](C)CC[C@]3(CCC(=O)[C@H]32)[C@@H](C)[C@@H]1O | Enterococcus faecalis | microbial growth |  | clinical isolate | MIC90 | > 128 µg/mL |
| COc1ccc(Nc2cnnc3ccc(-c4cnc(N5CCCN(C)CC5)nc4)cc23)cc1Cl | Leishmania major | parasite growth |  | intracellular, amastigote | EC50 | > 21 µM |
| OC(Cn1cncn1)(Cn1cncn1)c1ccc(F)cc1F | Aspergillus fumigatus | microbial growth, broth dilution | AF293 | 48 h | MIC | > 64 µg/mL |
| COc1c(N2C[C@@H]3CCCN[C@@H]3C2)c(F)cc2c(=O)c(C(=O)O)cn(C3CC3)c12 | Enterococcus faecalis | microbial growth, broth dilution |  | clinical isolate | MIC50 | 0.5 µg/mL (≈ 1.25 µM) |
| CNC(=S)NN=Cc1ccc(F)cc1 | Leishmania major | parasite growth | J774.A1 | 72 h, intracellular, amastigote | IC50 | 319 µM |
| CN1CCN(c2ncc(-c3ccc4c(Nc5ncccn5)cnnc4c3)cn2)CC1 | Leishmania major | parasite growth |  | intracellular, amastigote | EC50 | > 25 µM |
| S=C(NN=Cc1ccc(Br)cc1)Nc1cccnc1 | Leishmania major | parasite growth | J774.A1 | 72 h, intracellular, amastigote | IC50 | 627 µM |
| C/C(=N\CCNCCNCC/N=C(\C)c1c(O)c2ccccc2oc1=O)c1c(O)c2ccccc2oc1=O | Aspergillus glaucus | microbial growth, broth dilution |  | 48 h | MIC | 125 µg/mL |
| CCCCCCCCN=c1ccn(CCCCCCCCCCn2ccc(=NCCCCCCCC)cc2)cc1 | Enterococcus faecalis | microbial growth |  |  | MIC | 0.5 µM |
| C[C@@H]1[C@H](O)[C@@H](C)/C=C/C=C/C=C/C=C/C=C/C=C/C=C/[C@H](O[C@@H]2O[C@H](C)[C@@H](O)[C@H](N)[C@@H]2O)C[C@@H]2O[C@](O)(C[C@@H](O)C[C@@H](O)[C@H](O)CC[C@@H](O)C[C@@H](O)CC(=O)O[C@H]1C)C[C@H](O)[C@H]2C(=O)O | Leishmania major | parasite growth, MTT |  | 72 h, promastigote | IC50 | 9.6 µM |
| CC(=O)NC[C@H]1CN(c2ccc(N3CCOCC3)c(F)c2)C(=O)O1 | Enterococcus faecalis | microbial growth, agar dilution | ATCC29212 |  | MIC | 2 µg/mL |
| CNC(=S)NN=Cc1ccc(O)c(OC)c1 | Leishmania major | parasite growth, MTT |  | 72 h, promastigote | IC50 | 38.3 µM |
| COc1ccc(Nc2cnnc3cc(-c4cnc(N5CCCN(C)CC5)nc4)ccc23)nc1 | Leishmania major | parasite growth |  | intracellular, amastigote | EC50 | > 23 µM |
| CN[C@H](CC(C)C)C(=O)N[C@H]1C(=O)N[C@@H](CC(N)=O)C(=O)N[C@H]2C(=O)N[C@H]3C(=O)N[C@H](C(=O)N[C@H](C(=O)O)c4cc(O)cc(O)c4-c4cc3ccc4O)[C@H](O)c3ccc(c(Cl)c3)Oc3cc2cc(c3O[C@@H]2O[C@H](CO)[C@@H](O)[C@H](O)[C@H]2O[C@H]2C[C@](C)(N)[C@H](O)[C@H](C)O2)Oc2ccc(cc2Cl)[C@H]1O | Enterococcus faecalis | microbial growth, broth dilution |  | clinical isolate | MIC50 | 2 µg/mL (≈ 1.38 µM) |
| C/C(=N\N=C(/C)c1c(O)c2ccccc2oc1=O)c1c(O)c2ccccc2oc1=O | Aspergillus glaucus | microbial growth, broth dilution |  | 48 h | MIC | 31.2 µg/mL |
| Cc1ccc(Nc2cnnc3cc(-c4ccc(N5CCN(C)CC5)cc4)ccc23)cn1 | Leishmania major | parasite growth |  | intracellular, amastigote | EC50 | > 24 µM |
| COc1ccc(C=NNC(=S)Nc2cccnc2)cc1OC | Leishmania major | parasite growth, MTT |  | 72 h, promastigote | IC50 | 1080 µM |
| COc1ccc(Nc2cnnc3cc(-c4ccc(N5CCN(C)CC5)cc4)ccc23)nc1 | Leishmania major | parasite growth |  | intracellular, amastigote | EC50 | 6 µM |
| C/C(=N\CCNCC/N=C(\C)c1c(O)c2ccccc2oc1=O)c1c(O)c2ccccc2oc1=O | Aspergillus glaucus | microbial growth, broth dilution |  | 48 h | MIC | 31.2 µg/mL |
